Measured values from paper PMC8785363 (Leukemia, 2019).

Legend:
[1] = Human serum protein binding; format: in vitro ADME; conditions: human
primary CLL cells [2] = experiment: Induction of apoptosis / cell death in primary CLL cells; format: cell-based, human
FBS protein = FBS protein binding; format: in vitro ADME, bovine; conditions: 22 h incubation with the serum; mean ± SD, triplicate
FBS protein binding = format: in vitro ADME, bovine; conditions: bovine
[3] = system: T cells from healthy donors; experiment: Toxicity toward T cells from healthy donors; format: cell-based, human; conditions: n=3
Human serum protein = Human serum protein binding; format: in vitro ADME; conditions: 22 h incubation with the serum, mean ± SD, triplicate
[4] = system: B cells from healthy donors; experiment: Toxicity toward B cells from healthy donors; format: cell-based, human; conditions: n=3
primary CLL cells [5] = experiment: Mitochondrial outer membrane permeabilization; format: cell-based, human; conditions: read-out: IC50 for MOMP induction; 24 h, DiOC6(3) staining; mean ± SD in 15 CLL samples
[6] = human serum and fetal bovine serum; cited from earlier work
primary CLL cells [7] = experiment: Protein synthesis by [3H]leucine incorporation in primary CLL cells; format: cell-based, human; conditions: primary CLL samples, 4 h after exposure
Bcl-XL = experiment: Immunoblot of Bcl-XL protein level in CLL cells; format: cell-based, human
Outline: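 Primary CLL cells from patients (informed consent) exposed to test compound, then immunoblotted for Bcl-XL alongside Mcl-1, Bcl-2 and PARP. Cleaved PARP served as the apoptosis marker. Three CLL patient samples were run, and one representative blot is shown.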

Mcl-1 = experiment: Immunoblot of Mcl-1 protein level in CLL cells; format: cell-based, human; conditions: 24 h
Bcl-2 = experiment: Immunoblot of Bcl-2 protein level in CLL cells; format: cell-based, human; conditions: 24 h

CC(/C=C/C(C)=C/[C@@H]1Cc2nc(cs2)[C@@H](C)C[C@@H](N)CC(=O)O[C@@H](C)C/C(C)=C/C=C\C(=O)O1)=C\CN(C)C [PatA (1), Pateamine A, reference compound]
recovery at 22 h [1]: 80.4 ± 12.8% | fraction unbound at 22 h ([1]; serum): 0.026 | IC50 (primary CLL cells [2]; Homo sapiens, CLL cell, 24 h, read-out: IC50, μM 10% FBS): 0.13 ± 0.08 µM | IC50 (primary CLL cells [2]; Homo sapiens, CLL cell, 24 h, read-out: IC50, μM 10% Plasma): 0.12 ± 0.09 µM | FBS protein binding (%) Recovery (FBS protein): 86.3 ± 4.3% | recovery at 22 h (FBS protein binding; FBS protein binding (%) Recovery, 22 h incubation with the serum, mean ± SD, triplicate): 86.2% | fraction unbound at 22 h (FBS protein binding; serum): 0.013

CC(/C=C/C(C)=C/[C@@H]1Cc2nc(cs2)CC[C@@H](N)CC(=O)O[C@@H](C)C/C(C)=C/C=C\C(=O)O1)=C\CN(C)C [Compound 3, des-methyl PatA]
toxicity to normal T cells compared with CLL cells / PatA [3]: significantly lower toxicity | Human serum protein binding (%) Fraction Bound (Human serum protein): 86.7 ± 4.7% | Human serum protein binding (%) Recovery (Human serum protein): 54.0 ± 2.6% | toxicity to normal B cells compared with CLL cells / PatA [4]: significantly lower toxicity

CC(/C=C/C(C)=C/[C@@H]1Cc2nc(cs2)CCCCC(=O)O[C@@H](C)C/C(C)=C/C=C\C(=O)O1)=C\CN(C)C [DMDA PatA (2), des-methyl, des-amino PatA]
IC50 (primary CLL cells [5]): 4920 ± 1400 nM | stability in human serum compared with fetal bovine serum [6]: similar | inhibition of protein synthesis ([3H]leucine incorporation) (primary CLL cells [7]): inhibited protein synthesis | Human serum protein binding (%) Fraction Bound (Human serum protein): 99.6 ± 0.1% | Human serum protein binding (%) Recovery (Human serum protein): 38.1 ± 7.5% | Human serum protein binding (%) Fraction Bound (Human serum protein; listed as DMDAPatA): 99.7% | Human serum protein binding (%) Recovery (Human serum protein; listed as DMDAPatA): 31.4% | times less potent than PatA (primary CLL cells [2]; CLL cells in media with 10% autologous patient plasma): about 30 times | IC50 (primary CLL cells [2]; read-out: IC50 in one sample with 19% del11q, single CLL sample with 19% del11q): 4.32 µM | effect on Bcl-XL expression (Bcl-XL): without affecting the expression | effect on Mcl-1 protein level (Mcl-1): reduced levels | FBS protein binding (%) Fraction Bound (FBS protein): 99.1 ± 0.1% | FBS protein binding (%) Recovery (FBS protein): 78.3 ± 2.7% | effect on Bcl-2 expression (Bcl-2): without affecting the expression
